D1 allo mod: D1 CRE-luciferase signal change, two-sided – cell-based, HEK293 D1, dopamine EC30, D1 allosteric modulator project, primary screen; actives 5.9% (n = 58,000); dopamine EC30 potentiation; actives deviate in either direction; B-score at 10 µM; D(1A) dopamine receptor (Homo sapiens), P21728;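 active = luminescence count or its row- and column-corrected plate score outside the 99.7% band of the plate's sample wells, on either side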
S1P3 ag: human S1P3 receptor agonists, primary screen, cell-based, primary and confirmation, NFAT-BLA reporter. activation, % at 4.5 µM. S1P3 NFAT-BLA reporter cells, agonism, FRET ratio; relative to 1 µM S1P, basal subtracted. Sphingosine 1-phosphate receptor 3 (Homo sapiens), Q99500. AID 373, 2006. actives 0.1% (n = 60,000);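 active = activation above the screen-wide mean plus 3 SD, cut at about 4.5% in these data, passing the limit was not always enough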
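Measure – % activation relative to 1 µM S1P (100%), per plate · System – stable CHO line with human S1P3, Gα16, NFAT-BLA reporter · Timing – cells plated overnight, compound 4 h 37 °C, substrate 2 h RT · Technique – fluorescent BLA substrate, ex 405 nm, em 460/535 nm ratio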
S1P1 ag pot: S1P1 agonists and agonism potentiators, primary screen, cell-based, primary and confirmation screens, CRE-bla reporter; S1P1 CRE-bla cells, forskolin, beta-lactamase FRET, potentiator mode; S1P1 agonist co-added at EC20, 2 nM; 100% = saturating reference agonist, 0% = basal; activation, % at 9.5 µM; actives 0.57% (n = 56,000); AID 449, 2006;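 active = activation above a cutoff set at the mean activation of all tested compounds plus 3 SD, cut at about 54% in these data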;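 note: forskolin at 4 µM as EC80 and the EC20 agonist is SEW2871; 100% = SEW2871 at its EC100 plus forskolin at EC80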
M1 ag: M1 muscarinic receptor agonists, primary screen, CHO-M1 cells, Fluo-4 calcium, agonist mode; Fluo-4 calcium fluorescence; stronger effect = higher value; B-score at 10 µM; actives 3% (n = 64,000); AID 626, 2007;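 active = fluorescence rise, raw or as B-score row- and column-corrected plate score, outside the 99.7% band of its plate's samples, either direction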
M1 antagonist: antagonists of rat M1 muscarinic receptor | B-score at 10 µM | CHO-M1 cells, Fluo-4 calcium, ACh EC80 antagonist mode; stronger effect = lower value | actives 3.4% (n = 64,000) | Muscarinic acetylcholine receptor M1 (Rattus norvegicus), P08482;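 active = calcium fluorescence response, raw or row-and-column corrected B-score, differing from the plate sample mean either way at a set confidence level, mostly lower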
Target sequence (P08482 whole entry, looked up): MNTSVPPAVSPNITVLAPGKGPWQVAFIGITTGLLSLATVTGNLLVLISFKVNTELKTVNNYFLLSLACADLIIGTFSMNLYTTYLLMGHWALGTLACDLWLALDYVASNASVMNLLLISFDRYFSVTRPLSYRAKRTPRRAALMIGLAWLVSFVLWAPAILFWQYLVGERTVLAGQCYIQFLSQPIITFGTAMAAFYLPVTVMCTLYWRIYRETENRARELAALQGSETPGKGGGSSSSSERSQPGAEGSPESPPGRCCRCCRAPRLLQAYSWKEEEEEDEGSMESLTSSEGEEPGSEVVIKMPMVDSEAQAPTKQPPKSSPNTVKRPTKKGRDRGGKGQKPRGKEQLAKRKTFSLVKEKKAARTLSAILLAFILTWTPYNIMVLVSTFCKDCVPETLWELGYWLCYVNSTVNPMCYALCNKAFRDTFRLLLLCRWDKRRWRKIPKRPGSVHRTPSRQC
TNAP act DEA: human TNAP enzyme activators, primary screen, biochemical, luminescent, intermediate phosphate acceptor level; purified TNAP, CDP-star luminescence, 100 mM DEA, 30 min; stronger effect = higher value; scale: 0 levamisole-inhibited, 1 vehicle-only enzyme; activation factor at 20 µM; 64,000 tested, under 10 active; Alkaline phosphatase, tissue-nonspecific isozyme (Homo sapiens), P05186;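 active = activation factor of at least 2 at 20 µM, relative to controls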
Numbers without * were called inactive; nt = no result shown. The list is not random: actives were taken first. Their share in the collection is about 11%.

SMILES	D1 allo mod	S1P3 ag	S1P1 ag pot	M1 ag	M1 antagonist	TNAP act DEA
C=C(C)Cn1c(NCCOC)nc2c1c(=O)[nH]c(=O)n2C	-0.45	nt	nt	0.012	-0.053	0.9
Cn1c(NC(=O)C(C)(C)Oc2ccc(Cl)cc2)cc(=O)n(C)c1=O	0.00019	-2	-23	-0.45	-0.032	0.9
CC(=O)NCCN=C(C)c1sc2ccccc2c1O	-0.044	-1	-4	0.03	-0.18	0.9
O=S(=O)(NCCSc1nnc(-c2ccco2)n1-c1ccccc1)c1ccccc1	11*	-1	nt	1.2	0.74	0.9
CCOc1ccc(-n2cnnn2)cc1S(=O)(=O)N1CCCCC1	-0.43	-1	nt	0.67	0.16	1
Cn1cc(-c2nc3ccccc3[nH]2)c2ccccc21	-4.1*	-1	-16	-0.66	-0.053	0.8
CC(NC(=O)Cc1cccs1)C(c1cccs1)N1CCOCC1 (stereo not given)	-0.77	1	7	-0.32	1.7*	nt
CCOC(=O)c1cccc(NC(=O)CSc2nnc(C)n2Cc2ccccc2)c1	0.42	0	-4	0.018	0.79	0.8
CC1(C)CC(=O)C(C=NCCN2CCN(C(=O)C34CC5CC(CC(C5)C3)C4)CC2)=C(O)C1	0.19	0	8	0.33	-0.005	0.8
CCCOC1(NC(=O)c2ccccc2)C(C)=CC(=O)C=C1C	-3.2*	-1	-10	0.087	0.63	0.9
COc1ccc(-n2c(SCC(=O)Nc3nccs3)nc3c(c2=O)SC(C)C3)cc1 (stereo not given)	nt	-1	-12	0.017	0.82*	0.9
CC12CCC(=O)N1c1ccccc1C(=O)N2c1ccccc1 (stereo not given)	-0.57	-1	-26	1.1	2.3*	1
O=C(/C=C\Nc1ccccn1)c1ccccc1	-6.9*	0	-11	0.069	-0.49	0.9
CCN(CCCNC(=O)CN(C)S(=O)(=O)c1ccc2c(c1)CCC(=O)N2)c1cccc(C)c1	1.6	0	2	0.36	-0.021	nt
O=C(COC(=O)c1cccs1)c1ccc2c(c1)OCCO2	-3*	nt	nt	0.49	0.034	0.9
CCCS(=O)(=O)N1CCC(C(=O)N2CCC(Cc3ccccc3)CC2)CC1	-0.022	-1	1	0.31	-0.42	1
COc1cccc2sc(Nc3nc(-c4ccccn4)cs3)nc12	-1.8	-2	72*	0.6	-0.24	1.1
COc1ccc2sc(NC(=O)c3ccco3)nc2c1	-5.7*	-1	14	-1.1	0.68	1
COCCCNC(=O)c1cn(Cc2c(F)cccc2Cl)nn1	-3.9*	0	1	0.28	0.092	1
COc1ccc(-c2nc3ncccn3c2Nc2ccc3c(c2)OCCO3)cc1	0.48	nt	nt	-1.4	1.1	0.9
O=C1NCN(c2ccccc2)C12CCN(c1nnnn1-c1ccccc1)CC2	nt	nt	nt	2.7	-0.59	1
CN(C)c1ccc(NC(=S)c2ccccn2)cc1	-6.2*	0	-15	0.86	-0.32	0.9
Cn1cnc(S(=O)(=O)NCc2cccs2)c1	0.08	0	-28	-0.0023	0.47	0.8
COc1ccc(S(=O)(=O)N2CCOCC2)cc1C(=O)Nc1cc(C)on1	0.16	0	10	2.3	-0.33	0.9
CC(=O)c1cccc(NC(=O)NCc2ccccn2)c1	-1.4	-1	nt	3.1*	1.1	0.8
SMILES	D1 allo mod	S1P3 ag	S1P1 ag pot	M1 ag	M1 antagonist	TNAP act DEA
Cc1cccc2cc3c(NC(=O)c4ccccn4)nn(C)c3nc12	0.2	5.3*	-26	0.034	-0.17	0.8
CCSCc1nnc(SCC(=O)c2ccc(OC)cc2)n1C	-0.34	-1	nt	0.9	-0.18	1
Nc1ccc(C(=O)OCCCc2nc3ccccc3[nH]2)cc1	-0.67	-1	1	0.32	0.86*	0.8
Nn1cnnc1SCC(=O)Nc1ccc(C2CCCCC2)cc1	-4.3*	-1	-7	-1	0.096	0.9
Cn1c(=O)c2c(nc(Sc3ncccn3)n2Cc2ccc(Cl)cc2)n(C)c1=O	-0.39	1	0	-0.99	0.2	1
CC(C)NC(=O)CCNC(=O)c1ccc(F)cc1	0.42	1	-7	-1.3	-0.42	0.9
CCOc1ccc2nc(N3CCCCCC3)sc2c1	-0.79	1	-10	0.14	0.77	0.9
CCCCOc1ccc(C(=O)Nc2ccc(N3CCN(C)CC3)cc2)cc1	-3.2*	0	-6	-0.31	-2.4	0.9
O=C(Nc1ccc2c(c1)OCCO2)NC1CCCCC1	-3.1*	-1	-15	1	0.44	0.9
O=c1[nH]c2cc3c(cc2cc1CN(Cc1nnnn1CC1CCCO1)C1CCCC1)OCO3 (stereo not given)	-3.3*	0	15	0.59	-1.1	0.9
CCOC(=O)C1CCCN(C/C(O)=C(\C#N)c2nc(-c3ccccc3)cs2)C1 (stereo not given)	-0.13	0	6	11*	-0.21	1
CC1CCN(C(c2cc3cc4c(cc3[nH]c2=O)OCO4)c2nnnn2CC2CCCO2)CC1 (stereo not given)	-0.17	-1	-11	-0.7	0.4	0.9
O=C(Nc1nccs1)c1cc(S(=O)(=O)N2CCOCC2)ccc1Cl	1.3	nt	nt	0.0031	-0.51	nt
O=C(CSc1nnnn1-c1ccc2c(c1)OCO2)NCc1ccccc1	-0.46	-1	8	0.34	-0.039	1
c1ccc(-c2cn3nc(-c4ccccc4)sc3n2)cc1	-8.2*	0	-17	0.27	-0.43	0.9
Cn1c(SCC(=O)Nc2cc(=O)n(C)c(=O)n2C)nnc1-c1cccs1	nt	-1	-19	-0.55	0.86	0.9
CS(=O)(=O)c1ccc2nc(NC(=O)C3COc4ccccc4O3)sc2c1 (stereo not given)	-0.28	0	17	-0.97	0.66	0.9
O=C(O)CNS(=O)(=O)c1ccc(Br)s1	-0.57	-1	10	-0.087	0.82	1
Cc1cc2c(cc(C(=O)NCCCN3CCOCC3)n2Cc2ccc(Cl)cc2)o1	0.25	0	-5	-0.37	-0.27	0.9
Cc1cc(C(=O)CSc2nnc(-c3cccnc3)n2-c2ccccc2F)c(C)n1C	-1.4	-1	101*	0.4	-0.58	0.9

Screens deposited in PubChem by several laboratories.
